In ChEMBL document CHEMBL3804766, “Discovery of Dual Inhibitors for Wild Type and D816V Mutant of c-KIT Kinase through Virtual and Biochemical Screening of Natural Products” (J Nat Prod, 2016):

Columns and labels:
[1] = molecular target: T1, Mast/stem cell growth factor receptor Kit (Homo sapiens, UniProt P10721); assay: Inhibition of wild type His-tagged c-KIT (544 to 976 amino acids) (unknown origin) expressed in insect cells using poly[Glu:Tyr] (4:1) as substrate preincubated for 20 mins followed by [33P-gamma]ATP addition and subsequent inhibition for 2 hrs by radiometric assay
Procedure, shortened: (§1)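 Compounds were serially diluted in DMSO and preincubated with enzyme for 20 min at RT. Final ATP was 1 μM. Reaction ran 2 h at RT, read by filter binding. Percent activity was taken relative to DMSO, and IC50 came from curve fitting.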

[2] = molecular target: T1, Mast/stem cell growth factor receptor Kit; assay: Inhibition of wild type c-KIT (unknown origin) expressed in T7-phage infected Escherichia coli BL21 assessed as remaining activity at 100 uM incubated for 1 hr with shaking by qPCR method relative to control
Procedure, shortened: (§2)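 Competition binding assay run at a single 100 μM concentration, added from 40× DMSO stocks. Tagged kinase was combined with immobilized biotinylated ligand on streptavidin magnetic beads in SeaBlock/0.17× PBS/0.05% Tween 20/6 mM DTT for 1 h at RT with shaking. Beads were washed, then eluted with 0.5 μM free ligand for 30 min. Eluted kinase was quantified by qPCR as percent of control.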

[3] = molecular target: Mast/stem cell growth factor receptor Kit (Homo sapiens, UniProt P10721, D816V); assay: Inhibition of N-terminal GST-His-tagged c-KIT (544 to 976 amino acids) D816V mutant (unknown origin) expressed in Sf9 insect cells using poly[Glu:Tyr] (4:1) as substrate preincubated for 20 mins followed by [33P-gamma]ATP addition and subsequent inhibition for 2 hrs by radiometric assay; procedure, shortened: as §1
[4] = system: Mast/stem cell growth factor receptor Kit (Homo sapiens), P10721 [D816V]; assay: Inhibition of c-KIT D816V mutant (unknown origin) expressed in HEK293 cells assessed as remaining activity at 100 uM incubated for 1 hr with shaking by qPCR method relative to control; type: cell-based; procedure, shortened: as §2
Homo sapiens = species: Homo sapiens; assay: Selectivity ratio of IC50 for wild type His-tagged c-KIT (544 to 976 amino acids) (unknown origin) to IC50 for N-terminal GST-His-tagged c-KIT (544 to 976 amino acids) D816V mutant (unknown origin)

T1 sequence (P10721 whole entry, the tested form may be a part): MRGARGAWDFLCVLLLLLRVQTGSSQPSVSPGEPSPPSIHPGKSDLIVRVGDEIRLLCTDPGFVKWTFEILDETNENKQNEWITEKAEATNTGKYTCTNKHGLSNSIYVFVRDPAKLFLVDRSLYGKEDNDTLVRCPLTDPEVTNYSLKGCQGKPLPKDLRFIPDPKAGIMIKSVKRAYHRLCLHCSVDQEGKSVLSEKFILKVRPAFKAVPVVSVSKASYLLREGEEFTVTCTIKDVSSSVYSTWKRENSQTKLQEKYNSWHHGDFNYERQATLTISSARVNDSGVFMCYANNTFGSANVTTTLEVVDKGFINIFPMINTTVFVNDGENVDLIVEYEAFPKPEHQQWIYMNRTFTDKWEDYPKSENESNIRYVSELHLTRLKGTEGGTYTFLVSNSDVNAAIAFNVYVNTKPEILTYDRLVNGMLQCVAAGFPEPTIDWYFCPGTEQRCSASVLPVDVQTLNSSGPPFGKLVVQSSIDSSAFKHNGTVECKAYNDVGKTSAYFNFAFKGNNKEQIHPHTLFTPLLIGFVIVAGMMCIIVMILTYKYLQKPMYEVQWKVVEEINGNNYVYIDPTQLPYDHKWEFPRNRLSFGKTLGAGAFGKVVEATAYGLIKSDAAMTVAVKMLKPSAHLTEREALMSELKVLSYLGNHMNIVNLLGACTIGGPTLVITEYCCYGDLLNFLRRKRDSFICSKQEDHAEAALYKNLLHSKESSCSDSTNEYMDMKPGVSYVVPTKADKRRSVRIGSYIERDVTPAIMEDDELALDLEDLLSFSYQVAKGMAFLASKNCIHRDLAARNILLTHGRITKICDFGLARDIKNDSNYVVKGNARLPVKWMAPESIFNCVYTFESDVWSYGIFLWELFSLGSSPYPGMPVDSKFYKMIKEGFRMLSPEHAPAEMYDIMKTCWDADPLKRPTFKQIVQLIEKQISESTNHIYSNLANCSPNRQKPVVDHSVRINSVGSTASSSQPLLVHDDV
Chain of Mast/stem cell growth factor receptor Kit (Homo sapiens), P10721 [D816V] (P10721 whole entry D816V, the tested form may be a part): as the sequence (P10721 whole entry, the tested form may be a part) above, with D816V counted along it
Chain of Mast/stem cell growth factor receptor Kit (Homo sapiens, UniProt P10721, D816V) (P10721 26-976 D816V limits assumed): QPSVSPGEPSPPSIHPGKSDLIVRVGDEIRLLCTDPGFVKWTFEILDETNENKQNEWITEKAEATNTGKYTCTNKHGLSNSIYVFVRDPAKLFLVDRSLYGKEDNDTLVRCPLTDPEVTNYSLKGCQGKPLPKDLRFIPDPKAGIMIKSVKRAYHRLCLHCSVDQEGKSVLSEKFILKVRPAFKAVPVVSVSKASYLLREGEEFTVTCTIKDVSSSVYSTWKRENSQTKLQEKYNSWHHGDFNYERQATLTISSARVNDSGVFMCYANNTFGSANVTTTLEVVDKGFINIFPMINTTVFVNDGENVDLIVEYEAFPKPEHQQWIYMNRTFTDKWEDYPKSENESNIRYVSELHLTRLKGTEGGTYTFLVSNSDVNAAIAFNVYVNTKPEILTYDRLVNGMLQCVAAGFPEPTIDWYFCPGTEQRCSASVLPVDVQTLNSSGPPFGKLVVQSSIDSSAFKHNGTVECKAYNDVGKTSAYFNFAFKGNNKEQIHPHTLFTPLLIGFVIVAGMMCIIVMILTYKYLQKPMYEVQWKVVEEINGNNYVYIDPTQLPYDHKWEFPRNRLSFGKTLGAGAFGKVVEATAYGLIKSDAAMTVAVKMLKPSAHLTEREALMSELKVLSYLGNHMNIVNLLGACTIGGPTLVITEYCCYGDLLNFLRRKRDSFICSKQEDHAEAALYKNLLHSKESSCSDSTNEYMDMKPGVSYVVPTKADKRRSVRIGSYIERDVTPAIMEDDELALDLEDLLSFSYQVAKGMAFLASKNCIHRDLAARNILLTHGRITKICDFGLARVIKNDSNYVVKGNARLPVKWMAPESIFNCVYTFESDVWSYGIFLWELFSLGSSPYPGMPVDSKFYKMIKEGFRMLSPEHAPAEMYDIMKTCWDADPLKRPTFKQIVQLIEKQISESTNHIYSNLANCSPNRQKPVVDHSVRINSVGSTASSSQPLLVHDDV

SMILES	IC50 [1] [nM]	Kinase binding remaining, % of control [2] [%]	IC50 [3] [nM]	Activity [4] [%]	Ratio IC50 (Homo sapiens)
COc1ccc(-c2cc(=O)c3c(O)c(OC)c(O)cc3o2)cc1 [PECTOLINARIGENIN]	1500	0	600	3	
COc1c(O)c(O)c2oc(-c3ccccc3)cc(=O)c2c1OC	7800	1	500	0	
COc1ccc(/C=C2\Oc3cc(O)ccc3C2=O)cc1	15600	0	1400	15	> 10
O=C1c2c(O)cc(O)cc2O[C@H](c2ccc(O)c(O)c2)[C@H]1O		12		15	
